Source: ChEMBL document CHEMBL3817843, “Understanding Oxadiazolothiazinone Biological Properties: Negative Inotropic Activity versus Cytochrome P450-Mediated Metabolism” (J Med Chem, 2016)
One block for each compound: values may come before it.

Key:
[1] = test system: Left cardiac atrium; assay: Negative inotropic activity in potassium depolarized guinea pig left atrium assessed as reduction in developed tension after 30 mins; type: functional; details: Cavia porcellus, 0.5 h
Procedure, shortened: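 Guinea pig left atria electrically driven at 1 Hz. EC50 taken from log concentration−response curves by Litchfield and Wilcoxon probit analysis, n = 6−7. Not calculated when the maximum effect was below 50%.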

[2] = test system: Left cardiac atrium; assay: Negative inotropic activity in potassium depolarized guinea pig left atrium assessed as reduction in developed tension at 10^-4 M after 30 mins; type: functional, Cavia porcellus; parameters: scale not given: the % may be the effect or the level left
[3] = test system: Right cardiac atrium; assay: Negative chronotropic activity in potassium depolarized guinea pig right atrium assessed as reduction in atrial rate at 10^-4 M after 30 mins; type: functional, Cavia porcellus; parameters: scale not given: the % may be the effect or the level left
[4] = test system: Aorta; assay: Vasorelaxant activity in potassium depolarized guinea pig aorta assessed as inhibition of calcium-induced contraction at 10^-4 M after 30 mins; type: functional, Cavia porcellus; parameters: scale not given: the % may be the effect or the level left
Procedure, shortened: (§1)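 Guinea pig aortic strips depolarized with K+ (80 mM). Calcium-induced contraction measured; inhibition expressed as percent change from control, n = 3−5.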

[5] = test system: Left cardiac atrium; assay: Negative inotropic activity in potassium depolarized guinea pig left atrium assessed as reduction in developed tension at 10^-6 M after 30 mins; type: functional, Cavia porcellus; parameters: scale not given: the % may be the effect or the level left
[6] = test system: Right cardiac atrium; assay: Negative chronotropic activity in potassium depolarized guinea pig right atrium assessed as reduction in atrial rate at 50 uM after 30 mins; type: functional, Cavia porcellus; parameters: scale not given: the % may be the effect or the level left
[7] = test system: Aorta; assay: Vasorelaxant activity in potassium depolarized guinea pig aorta assessed as inhibition of calcium-induced contraction at 50 uM after 30 mins; type: functional, Cavia porcellus; parameters: scale not given: the % may be the effect or the level left; procedure, shortened: as §1
[8] = molecular target: T1, Cytochrome P450 1A2 (Homo sapiens, UniProt P05177); assay: Inhibition of CYP1A2 in human liver microsomes using phenacetin as substrate after 30 mins by LC-MS analysis
T1 sequence (P05177 whole entry): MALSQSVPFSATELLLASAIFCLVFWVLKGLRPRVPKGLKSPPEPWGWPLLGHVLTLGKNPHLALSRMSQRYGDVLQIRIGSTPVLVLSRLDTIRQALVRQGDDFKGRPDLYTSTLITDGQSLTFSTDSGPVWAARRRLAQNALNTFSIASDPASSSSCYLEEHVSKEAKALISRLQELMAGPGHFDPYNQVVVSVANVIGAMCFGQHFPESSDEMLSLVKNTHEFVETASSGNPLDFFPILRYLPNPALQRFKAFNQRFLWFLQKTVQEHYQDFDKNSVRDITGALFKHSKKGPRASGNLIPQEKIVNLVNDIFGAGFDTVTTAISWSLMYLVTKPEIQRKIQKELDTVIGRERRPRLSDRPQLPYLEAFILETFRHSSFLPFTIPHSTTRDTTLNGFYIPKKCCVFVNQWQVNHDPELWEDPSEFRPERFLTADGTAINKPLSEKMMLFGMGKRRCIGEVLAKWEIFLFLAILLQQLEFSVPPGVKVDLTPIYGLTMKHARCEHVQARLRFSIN

[9] = molecular target: Cytochrome P450 2D6 (Homo sapiens, UniProt P10635); assay: Inhibition of CYP2D6 in human liver microsomes using dextromethorphan as substrate after 10 mins by LC-MS analysis
Chain of Cytochrome P450 2D6 (P10635 whole entry): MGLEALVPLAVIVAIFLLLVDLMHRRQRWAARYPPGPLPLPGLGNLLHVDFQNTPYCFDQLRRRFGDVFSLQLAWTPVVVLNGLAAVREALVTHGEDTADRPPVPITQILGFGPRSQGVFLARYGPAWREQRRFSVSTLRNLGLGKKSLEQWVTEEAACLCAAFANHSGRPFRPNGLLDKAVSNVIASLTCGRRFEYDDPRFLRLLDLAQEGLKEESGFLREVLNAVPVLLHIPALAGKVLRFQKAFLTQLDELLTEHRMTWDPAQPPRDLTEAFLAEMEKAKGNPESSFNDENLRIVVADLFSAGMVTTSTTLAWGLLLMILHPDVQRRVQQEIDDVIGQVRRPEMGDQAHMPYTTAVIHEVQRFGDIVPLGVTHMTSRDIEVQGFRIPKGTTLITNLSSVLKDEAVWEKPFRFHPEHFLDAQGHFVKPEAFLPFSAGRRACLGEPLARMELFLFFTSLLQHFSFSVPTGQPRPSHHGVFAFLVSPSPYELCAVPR

[10] = in vitro; details: human, liver microsomes
[11] = molecular target: Cytochrome P450 2C19 (Homo sapiens, UniProt P33261); assay: Inhibition of CYP2C19 in human liver microsomes using (S)-mephenytoin as substrate after 40 mins by LC-MS analysis
Chain of Cytochrome P450 2C19 (P33261 whole entry): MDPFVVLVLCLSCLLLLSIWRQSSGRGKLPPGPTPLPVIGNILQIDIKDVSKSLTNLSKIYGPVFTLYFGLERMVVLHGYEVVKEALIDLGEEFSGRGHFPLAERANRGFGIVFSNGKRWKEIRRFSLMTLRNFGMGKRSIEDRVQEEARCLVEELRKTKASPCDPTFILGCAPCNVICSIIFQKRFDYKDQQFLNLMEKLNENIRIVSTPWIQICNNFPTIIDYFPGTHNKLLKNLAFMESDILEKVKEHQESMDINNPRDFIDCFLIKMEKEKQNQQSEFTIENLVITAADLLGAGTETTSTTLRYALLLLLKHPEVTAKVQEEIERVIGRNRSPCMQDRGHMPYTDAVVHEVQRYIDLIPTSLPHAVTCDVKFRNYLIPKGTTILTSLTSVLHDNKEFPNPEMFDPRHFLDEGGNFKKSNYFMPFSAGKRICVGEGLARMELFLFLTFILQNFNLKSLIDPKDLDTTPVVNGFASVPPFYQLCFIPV

[12] = molecular target: Cytochrome P450 2C9 (Homo sapiens, UniProt P11712); assay: Inhibition of CYP2C9 in human liver microsomes using tolbutamide as substrate after 20 mins by LC-MS analysis
Chain of Cytochrome P450 2C9 (P11712 whole entry): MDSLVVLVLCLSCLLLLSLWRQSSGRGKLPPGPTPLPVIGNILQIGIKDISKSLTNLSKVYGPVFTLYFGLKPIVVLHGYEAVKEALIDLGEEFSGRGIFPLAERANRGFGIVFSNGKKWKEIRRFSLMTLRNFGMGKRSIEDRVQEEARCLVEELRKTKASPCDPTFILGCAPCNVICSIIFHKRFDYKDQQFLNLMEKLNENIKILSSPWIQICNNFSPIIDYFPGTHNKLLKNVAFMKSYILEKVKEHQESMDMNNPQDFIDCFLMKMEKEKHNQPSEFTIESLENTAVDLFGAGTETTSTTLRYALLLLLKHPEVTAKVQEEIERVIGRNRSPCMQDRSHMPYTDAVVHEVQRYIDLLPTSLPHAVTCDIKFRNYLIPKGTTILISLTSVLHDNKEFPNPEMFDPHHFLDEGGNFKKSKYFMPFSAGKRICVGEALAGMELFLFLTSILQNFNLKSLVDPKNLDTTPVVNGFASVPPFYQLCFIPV

[13] = test system: Liver microsome; assay: Stability in human liver microsomes at 1 uM after 2 to 60 mins by LC-MS analysis in absence of NADPH
[14] = Relaxant activity in potassium depolarized guinea pig ileum longitudinal smooth muscle assessed as inhibition of calcium-induced contraction after 30 mins; type: functional, tissue-based; details: Cavia porcellus, 0.5 h
[15] = molecular target: T2, Cytochrome P450 3A4 (Homo sapiens, UniProt P08684); assay: Inhibition of CYP3A4 in human liver microsomes using midazolam as substrate after 4 mins by LC-MS analysis
T2 sequence (P08684 whole entry): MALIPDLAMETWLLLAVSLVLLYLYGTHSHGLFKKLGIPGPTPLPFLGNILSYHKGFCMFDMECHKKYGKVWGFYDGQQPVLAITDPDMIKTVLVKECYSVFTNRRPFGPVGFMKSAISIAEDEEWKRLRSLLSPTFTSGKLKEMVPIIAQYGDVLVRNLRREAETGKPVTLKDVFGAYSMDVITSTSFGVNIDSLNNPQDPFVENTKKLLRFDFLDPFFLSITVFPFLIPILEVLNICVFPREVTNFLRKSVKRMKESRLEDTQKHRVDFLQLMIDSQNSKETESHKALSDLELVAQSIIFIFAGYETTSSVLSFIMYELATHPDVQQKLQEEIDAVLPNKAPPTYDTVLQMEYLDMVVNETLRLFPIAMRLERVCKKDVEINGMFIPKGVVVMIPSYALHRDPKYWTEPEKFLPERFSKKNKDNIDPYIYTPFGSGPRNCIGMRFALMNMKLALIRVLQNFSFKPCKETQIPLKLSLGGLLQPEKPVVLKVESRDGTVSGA

[16] = Relaxant activity in potassium depolarized guinea pig ileum longitudinal smooth muscle assessed as inhibition of calcium-induced contraction at 10^-4 M after 30 mins; type: functional, Cavia porcellus; parameters: scale not given: the % may be the effect or the level left
[17] = molecular target: T2, Cytochrome P450 3A4; assay: Inhibition of CYP3A4 in human liver microsomes using testosterone as substrate after 5 mins by LC-MS analysis
[18] = Half life in human liver microsomes assessed as CYP-mediated compound degradation at 1 uM by LC-MS analysis
[19] = test system: Left cardiac atrium; assay: Negative inotropic activity in potassium depolarized guinea pig left atrium assessed as reduction in developed tension at 10^-5 M; type: functional, Cavia porcellus; parameters: scale not given: the % may be the effect or the level left
[20] = test system: Aorta; assay: Vasorelaxant activity in potassium depolarized guinea pig aorta assessed as inhibition of calcium-induced contraction at 10^-4 M; type: functional, Cavia porcellus; parameters: scale not given: the % may be the effect or the level left; procedure, shortened: as §1
[21] = test system: Left cardiac atrium; assay: Negative inotropic activity in potassium depolarized guinea pig left atrium assessed as reduction in developed tension at 10^-5 M after 30 mins; type: functional, Cavia porcellus; parameters: scale not given: the % may be the effect or the level left
[22] = test system: Right cardiac atrium; assay: Negative chronotropic activity in potassium depolarized guinea pig right atrium assessed as reduction in atrial rate at 10^-6 M after 30 mins; type: functional, Cavia porcellus; parameters: scale not given: the % may be the effect or the level left
[23] = test system: Right cardiac atrium; assay: Negative chronotropic activity in potassium depolarized guinea pig right atrium assessed as reduction in atrial rate after 30 mins; type: functional; details: Cavia porcellus, 0.5 h
[24] = Relaxant activity in potassium depolarized guinea pig ileum longitudinal smooth muscle assessed as inhibition of calcium-induced contraction at 5 uM after 30 mins; type: functional, Cavia porcellus; parameters: scale not given: the % may be the effect or the level left
[25] = test system: Left cardiac atrium; assay: Negative inotropic activity in potassium depolarized guinea pig left atrium assessed as reduction in developed tension at 50 uM after 30 mins; type: functional, Cavia porcellus; parameters: scale not given: the % may be the effect or the level left
[26] = test system: Right cardiac atrium; assay: Negative chronotropic activity in potassium depolarized guinea pig right atrium assessed as reduction in atrial rate at 10^-5 M after 30 mins; type: functional, Cavia porcellus; parameters: scale not given: the % may be the effect or the level left
[27] = test system: Left cardiac atrium; assay: Negative inotropic activity in potassium depolarized guinea pig left atrium assessed as reduction in developed tension at 5 uM after 30 mins; type: functional, Cavia porcellus; parameters: scale not given: the % may be the effect or the level left

SMILES: COc1ccc(C2(OCC3CCCCC3)SC=C(C)n3c2noc3=O)cc1 (stereo not given)
- EC50 [1]: 0.66 µM
- Activity [2]: 80%
- Activity [3]: 3%
- Activity [4]: 21%

SMILES: COc1ccc(C2(O)Sc3ccccc3-n3c2noc3=O)cc1 (stereo not given)
- Activity [5]: 95%
- Activity [6]: 26%
- EC50 [1]: 0.1 µM
- Activity [7]: 19%

SMILES: COc1ccc([C@@H]2Sc3ccccc3N(CCN(C)C)C(=O)[C@@H]2OC(C)=O)cc1 [DILTIAZEM]
- Activity [19]: 78%
- Activity [20]: 88%
- IC50 [14]: 0.11 µM
- Activity [21]: 78%
- Activity [22]: 94%
- Activity [4]: 88%
- EC30 [23]: 0.07 µM
- Activity [24]: 98%

SMILES: COc1ccccc1C1(O)SC=C(C)n2c1noc2=O (stereo not given)
- EC50 [1]: 0.93 µM
- Activity [25]: 94%
- Activity [26]: 11%
- Activity [4]: 25%

SMILES: CC(C)OC1(c2ccccc2)Sc2ccccc2-n2c1noc2=O (stereo not given)
- EC50 [1]: 0.41 µM
- Activity [25]: 69%
- Activity [3]: 13%
- Activity [4]: 7%

SMILES: O=c1onc2n1-c1ccccc1SC2(OCC(F)(F)F)c1ccc(Br)cc1 (stereo not given)
- IC50 [8]: > 20 µM
- IC50 [9]: > 20 µM
- IC50 [11]: 10.8 µM
- IC50 [12]: > 20 µM
- Stability [13]: Stable
- IC50 [15]: > 20 µM
- IC50 [17]: > 20 µM

SMILES: COc1cccc(C2(OCC(F)(F)F)SC=C(C)n3c2noc3=O)c1 (stereo not given)
- EC50 [1]: 0.32 µM
- IC50 [14]: 12.4 µM
- Activity [3]: 9%
- Activity [21]: 72%
- Activity [16]: 95%
- Activity [4]: 40%

SMILES: O=c1onc2n1C=CSC2(O)c1ccccc1 (stereo not given)
- Activity [6]: 14%
- Activity [25]: 74%
- Activity [7]: 11%

SMILES: CC1=CSC(OCC(F)(F)F)(c2ccc(Br)cc2)c2noc(=O)n21 (stereo not given)
- IC50 [8]: 5 µM
- IC50 [9]: 7.1 µM
- microsomal CLint at 1 µM [10]: < 7 µL/min/mg
- IC50 [11]: 1 µM
- IC50 [12]: 6.6 µM
- Stability [13]: Stable
- IC50 [15]: > 20 µM
- IC50 [17]: > 20 µM
- half-life at 1 µM [18]: > 250 min

Further compounds by falling EC50 [1], results first:

- EC50 [1]: 0.65 µM
SMILES: COc1cccc(C2(OCC3CCCCC3)SC=C(C)n3c2noc3=O)c1 (stereo not given)
- Activity [6]: 4%
- Activity [25]: 83%
- Activity [4]: 20%

- EC50 [1]: 0.52 µM
SMILES: COc1ccc(C2(O)SC=C(C)n3c2noc3=O)cc1 (stereo not given)
- Activity [6]: 12%
- Activity [25]: 76%
- Activity [7]: 18%

- EC50 [1]: 0.43 µM
SMILES: COc1ccc(C2(OC(C)C)SC=C(C)n3c2noc3=O)cc1 (stereo not given)
- Activity [6]: 14%
- Activity [21]: 69%
- Activity [4]: 11%

- EC50 [1]: 0.14 µM
SMILES: CCOC1(c2ccccc2OC)SC=C(C)n2c1noc2=O (stereo not given)
- Activity [27]: 85%
- Activity [26]: 29%
- Activity [4]: 28%

- IC50 [8]: > 20 µM
- IC50 [9]: > 20 µM
- EC50 [1]: 0.095 µM
- microsomal CLint at 1 µM [10]: 76 µL/min/mg
- IC50 [11]: 17 µM
- IC50 [12]: > 20 µM
- Stability [13]: Stable
- IC50 [14]: 10.3 µM
- IC50 [15]: > 20 µM
- IC50 [17]: > 20 µM
- half-life at 1 µM [18]: 23 min
SMILES: COc1ccc(C2(OCC(F)(F)F)Sc3ccccc3-n3c2noc3=O)cc1 (stereo not given)
- Activity [2]: 82%
- Activity [3]: 19%
- Activity [16]: 66%
- Activity [4]: 6%
